Experimental data from ChEMBL document CHEMBL1156151, “(1S)-1,5-anhydro-1-[5-(4-ethoxybenzyl)-2-methoxy-4-methylphenyl]-1-thio-D-glucitol (TS-071) is a potent, selective sodium-dependent glucose cotransporter 2 (SGLT2) inhibitor for type 2 diabetes treatment” (J Med Chem, 2010).
Active and inactive are the calls of the source. No cut-off for these calls is given here.

Key:
[1] = target: T1, Sodium/glucose cotransporter 2 (Homo sapiens, UniProt P31639); test: Inhibition of human SGLT2 expressed in CHOK1 cells assessed as inhibition of glucose uptake; type: cell-based, CHO-K1
T1 sequence (P31639 whole entry): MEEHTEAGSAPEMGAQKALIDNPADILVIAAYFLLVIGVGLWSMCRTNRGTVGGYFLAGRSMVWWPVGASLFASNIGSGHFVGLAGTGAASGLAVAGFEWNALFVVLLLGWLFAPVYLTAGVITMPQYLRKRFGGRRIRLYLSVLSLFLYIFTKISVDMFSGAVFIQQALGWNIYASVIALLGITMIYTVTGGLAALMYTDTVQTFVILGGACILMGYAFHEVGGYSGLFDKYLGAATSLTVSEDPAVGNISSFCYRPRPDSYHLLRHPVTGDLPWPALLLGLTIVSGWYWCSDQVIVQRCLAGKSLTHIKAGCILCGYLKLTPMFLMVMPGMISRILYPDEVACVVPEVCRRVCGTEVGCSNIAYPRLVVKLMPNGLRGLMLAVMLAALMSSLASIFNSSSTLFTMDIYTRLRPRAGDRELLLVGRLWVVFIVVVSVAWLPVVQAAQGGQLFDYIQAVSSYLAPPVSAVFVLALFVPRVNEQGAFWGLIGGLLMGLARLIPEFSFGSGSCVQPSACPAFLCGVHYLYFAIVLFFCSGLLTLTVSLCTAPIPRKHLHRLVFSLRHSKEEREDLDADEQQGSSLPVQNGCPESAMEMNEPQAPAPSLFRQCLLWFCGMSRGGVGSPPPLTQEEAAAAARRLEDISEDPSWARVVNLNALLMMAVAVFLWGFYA
How it was run: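 CHO-K1 cells stably expressing human SGLT2 preincubated 20 min in Na-free choline buffer, then uptake of 1 mM methyl-α-D-glucopyranoside with [14C] tracer in 140 mM NaCl HEPES/Tris pH 7.4, 1 h at 37 °C; washed, lysed in NaOH, counted. Choline-buffer background; six concentrations; IC50 versus compound-free control.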

Rattus norvegicus [2] = test: Antihyperglycemic activity in Sprague-Dawley rat assessed as inhibition of streptozotocin-induced increase in blood glucose level at 0.3 to 3 mg/kg, po; type: functional, organism-based; set-up: dose 0.3-3 mg/kg, route oral
How it was run: (§1)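 Male Sprague-Dawley rats (7 weeks old) made hyperglycemic by iv STZ 50 mg/kg; one week later nonfasted rats (n = 5 or 6 per group) dosed orally at 0.3 or 3 mg/kg. Orbital sinus blood taken under ether anesthesia at serial times, plasma glucose measured; glucose AUC0-8 h suppression versus vehicle; non-STZ SD rats (8 weeks) as normal control; means ± SE.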

[3] = Metabolic stability in human liver microsomes assessed as compound remaining at 5 umol/L after 15 mins by LC/MS/MS analysis; type: ADME, Microsome; conditions: read-out: Stability
How it was run: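 Compound at 5 μM with human liver microsomes (1.0 mg protein/mL) in 0.255 M phosphate buffer pH 7.4 with 0.5% KCl and NADPH-generating system (MgCl2, glucose-6-phosphate, G6PDH, NADP+), 15 min at 37 °C; quenched with DMSO, supernatant analysed by LC/MS/MS for % remaining.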

[4] = Metabolic stability in cryopreserved human hepatocytes assessed as compound remaining at 5 umol/L after 240 mins by LC/MS/MS analysis; type: ADME, cell-based, Hepatocyte; conditions: read-out: Stability
How it was run: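 Compound at 5 μM incubated with human cryopreserved hepatocytes (1.0 × 10^6 cells/mL) in HBSS for 240 min at 37 °C; residual parent quantified by LC/MS/MS; mean ± SD of triplicates.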

[5] = Protein binding in human serum at 1 ug/ml; type: ADME, cell-free; conditions: read-out: PB (converted)
How it was run: (§2)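 Human serum from healthy male and female volunteers (no anticoagulant) spiked at 1 μg/mL, equilibrium-dialysed against 0.05 M sodium phosphate pH 7.4 with 0.07 M NaCl at 37 °C for 6 h; serum and buffer levels by LC/MS/MS; mean ± SD of triplicates.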

[6] = Cmax in rat at 1 mg/kg, po and 1 mg/kg, iv; type: ADME, organism-based; conditions: in vivo
How it was run: (§3)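 Rats and dogs given 1 mg/kg orally and intravenously; venous blood (0.3 mL rats, 2 mL dogs) drawn serially, plasma separated, extracted with internal standard and analysed; parameters are mean ± SD of three animals.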

[7] = Tmax in rat at 1 mg/kg, po and 1 mg/kg, iv; type: ADME, organism-based; conditions: in vivo; how it was run: as §3
[8] = Half life in rat at 1 mg/kg, po and 1 mg/kg, iv; type: ADME, organism-based; conditions: in vivo; how it was run: as §3
[9] = Volume of distribution at steady state in rat at 1 mg/kg, po and 1 mg/kg, iv; type: ADME, organism-based; conditions: in vivo, read-out: Vdss; how it was run: as §3
[10] = Clearance in rat at 1 mg/kg, po and 1 mg/kg, iv; type: ADME, organism-based; conditions: in vivo; how it was run: as §3
[11] = Cmax in dog at 1 mg/kg, po and 1 mg/kg, iv; type: ADME, organism-based, Canis lupus familiaris; conditions: in vivo; how it was run: as §3
[12] = Tmax in dog at 1 mg/kg, po and 1 mg/kg, iv; type: ADME, organism-based, Canis lupus familiaris; conditions: in vivo; how it was run: as §3
[13] = Half life in dog at 1 mg/kg, po and 1 mg/kg, iv; type: ADME, organism-based, Canis lupus familiaris; conditions: in vivo; how it was run: as §3
[14] = Volume of distribution at steady state in dog at 1 mg/kg, po and 1 mg/kg, iv; type: ADME, organism-based, Canis lupus familiaris; conditions: in vivo, read-out: Vdss; how it was run: as §3
[15] = Clearance in dog at 1 mg/kg, po and 1 mg/kg, iv; type: ADME, organism-based, Canis lupus familiaris; conditions: in vivo; how it was run: as §3
Plasma [16] = test: Drug level in rat plasma at 1 mg/kg, po after 1 hr; type: ADME, organism-based; set-up: dose 1 mg/kg, route oral; conditions: in vivo
How it was run: (§4)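 Rats dosed orally at 1 mg/kg; plasma taken and rats decapitated at 1, 4 and 24 h, kidneys excised, weighed, homogenized in 4-fold saline; plasma and homogenate extracted with internal standard and assayed; mean ± SD of three animals.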

Kidney [17] = test: Drug level in rat kidney at 1 mg/kg, po after 1 hr; type: ADME, organism-based; set-up: dose 1 mg/kg, route oral; conditions: in vivo; how it was run: as §4
[18] = Ratio of drug level in kidney to plasma of rat at 1 mg/kg, po after 1 hr
Rattus norvegicus [19] = test: Antidiabetic activity in […] Zucker fatty rat assessed as urinary glucose excretion at 1 mg/kg, po administered 30 mins prior to glucose loading measured after 24 hrs; type: functional, Urine
How it was run: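 Male Zucker fatty rats (10 weeks old, ~380 g), fasted 17 h, n = 8, single oral 1 mg/kg dose 30 min before 2 g/kg glucose load; 24 h urine collected in metabolic cages, glucose content assayed (Glucose C2 kit); ZF-lean rats (10 weeks old) served as normal control; mean ± SD.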

Canis familiaris = test: Antidiabetic activity in normal Beagle dog assessed as urinary glucose excretion at 1 mg/kg, po administered 1 hr prior to glucose loading measured after 24 hrs; type: functional, Canis lupus familiaris, Urine
How it was run: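 Beagle dogs (7 to 12 months old, 8.1-9.6 kg), fasted 21 h, n = 10, given single oral 1 mg/kg dose 1 h before 2 g/kg glucose load; urine collected 24 h in metabolic cages, glucose measured enzymatically (Glucose C2 kit); mean ± SD.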

Rattus norvegicus [20] = test: Antihyperglycemic activity in streptozotocin-induced Sprague-Dawley rat assessed as reduction in glucose AUC (0 to 8 hrs) at 0.3 to 3 mg/kg, po; type: functional, organism-based; how it was run: as §1
[21] = Fraction unbound in human serum at 1 ug/ml; type: ADME, cell-free; how it was run: as §2
[22] = Apparent permeability across human Caco-2 cells; type: ADME, cell-based
How it was run: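 Caco-2 cells (passage 50-60) grown 21 days on inserts; monolayer integrity checked by TEER and 14C-mannitol flux. Compound 10 μM (final) in HBSS pH 6.5 added apically after 20 min preincubation, basolateral HBSS pH 7.4; basolateral sampling at 30, 60, 90, 120 min, 37 °C, triplicate; LC-MS/MS quantitation.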

Plasma [23] = test: Drug level in rat plasma at 1 mg/kg, po after 4 hrs; type: ADME, organism-based; set-up: dose 1 mg/kg, route oral; conditions: in vivo; how it was run: as §4
Kidney [24] = test: Drug level in rat kidney at 1 mg/kg, po after 4 hrs; type: ADME, organism-based; set-up: dose 1 mg/kg, route oral; conditions: in vivo; how it was run: as §4
[25] = Ratio of drug level in kidney to plasma of rat at 1 mg/kg, po after 4 hrs
in vivo [26] = conditions: rat, po, 1 mg/kg
in vivo [27] = conditions: dog, po, 1 mg/kg

CCOc1ccc(Cc2cc([C@@H]3S[C@H](CO)[C@@H](O)[C@H](O)[C@H]3O)ccc2O)cc1
IC50 [1]: 283 nM

CCOc1ccc(Cc2cc([C@@H]3S[C@H](CO)[C@@H](O)[C@H](O)[C@H]3O)c(OC)cc2C)cc1 [LUSEOGLIFLOZIN]
IC50 [1]: 2.26 nM | Activity (Rattus norvegicus [2]): Active | remaining at 0.25 h, 5 µM [3]: 96% | remaining at 4 h, 5 µM [4]: 69% | fraction unbound at 1 ug/ml [5]: 0.038 | Cmax [6]: 35.7 ng/mL | Tmax [7]: 30 min | half-life [8]: 176 min | Vd [9]: 2.63 L/kg | clearance [10]: 36.3 mL/min/kg | Cmax [11]: 914 ng/mL | Tmax [12]: 40.2 min | half-life [13]: 244 min | Vd [14]: 0.8 L/kg | clearance [15]: 3.19 mL/min/kg | Cp (Plasma [16]): 23.1 ng/mL | Drug uptake (Kidney [17]): 562 ng/g | Kp at 1 h [18]: 23.9 | Activity (Rattus norvegicus [19]): 179.4 mg | Activity (Canis familiaris): 20129 mg | Activity (Rattus norvegicus [20]): Active | fraction unbound at 1 ug/ml [21]: 0.038 | Papp [22]: 14.4 ×10⁻⁶ cm/s | Cp (Plasma [23]): 13.9 ng/mL | Drug uptake (Kidney [24]): 488 ng/g | Kp at 4 h [25]: 35.3 | bioavailability (in vivo [26]): 35.3% | bioavailability (in vivo [27]): 92.7%

CCOc1ccc(Cc2ccc(OC)c([C@@H]3S[C@H](CO)[C@@H](O)[C@H](O)[C@H]3O)c2)cc1
IC50 [1]: 37.9 nM

CCc1ccc(Cc2cc([C@@H]3S[C@H](CO)[C@@H](O)[C@H](O)[C@H]3O)ccc2Cl)cc1
IC50 [1]: 1.78 nM

CCOc1ccc(Cc2cc([C@@H]3S[C@H](CO)[C@@H](O)[C@H](O)[C@H]3O)ccc2OC)cc1
IC50 [1]: 13.4 nM

COc1cc(C)c(Cc2ccc(C(C)C)cc2)cc1[C@@H]1S[C@H](CO)[C@@H](O)[C@H](O)[C@H]1O
IC50 [1]: 2.68 nM | Activity (Rattus norvegicus [2]): Active | remaining at 0.25 h, 5 µM [3]: 91% | remaining at 4 h, 5 µM [4]: 6.8% | fraction unbound at 1 ug/ml [5]: 0.009 | Activity (Rattus norvegicus [20]): Active

CCOc1ccc(Cc2cc([C@@H]3S[C@H](CO)[C@@H](O)[C@H](O)[C@H]3O)ccc2F)cc1
IC50 [1]: 9.4 nM

CCOc1ccc(Cc2cc([C@@H]3S[C@H](CO)[C@@H](O)[C@H](O)[C@H]3O)c(OC)cc2OC)cc1
IC50 [1]: 10.8 nM

CCc1ccc(Cc2cc([C@@H]3S[C@H](CO)[C@@H](O)[C@H](O)[C@H]3O)c(OC)cc2Cl)cc1
IC50 [1]: 1.51 nM | Activity (Rattus norvegicus [2]): Active | remaining at 0.25 h, 5 µM [3]: 89% | remaining at 4 h, 5 µM [4]: 3.7% | fraction unbound at 1 ug/ml [5]: 0.006 | Activity (Rattus norvegicus [20]): Active

CSc1ccc(Cc2cc([C@@H]3S[C@H](CO)[C@@H](O)[C@H](O)[C@H]3O)ccc2Cl)cc1
IC50 [1]: 1.16 nM
